Screening data (PubChem)
Measles CPE: protection of cells from measles virus | AID 841 | Measles virus-infected cells, CPE protection, absorbance | protection (pct of control), % at 4 µM | actives 1.5% (n = 140,000); in the data active = protection mostly above about 24%, no sharp cut-off; inactive = mostly below about 26%
Rad51 HR inh: Rad51 (human) homologous recombination inhibition. inhibition, % at 10 µM. actives 0.085% (n = 200,000). Q06609. hRad51 DNA strand exchange, fluorescence dequenching;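 active = inhibition above 40% at the single screening dose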
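Material: human Rad51–ssDNA filaments; Probe or stimulus: labelled 47-mer dsDNA for strand exchange; Doses: single 10 µM dose; Incubation: 37 °C 15-min filament assembly, 30-min compound preincubation, 15-min exchange; Technique: FRET fluorescence dequenching, excitation 485 nm, emission 520 nm; Measure: Fluorescence-based percent inhibition, control- and blank-normalised; Benchmarks: plate control and blank wells.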
NPY-Y1 PAM-ag: potentiators or agonists of human neuropeptide Y receptor Y1; P25929; AID 1304; activation, % at 3.6 µM; NPY-Y1 expressing cells, potentiator/agonist activation; actives 0.37% (n = 220,000); in the data active = activation above about 33%, passing the limit was not always enough;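 note: cells stimulated with NPY at EC10 then isoproterenol at EC100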
Target sequence (P25929 whole entry, looked up): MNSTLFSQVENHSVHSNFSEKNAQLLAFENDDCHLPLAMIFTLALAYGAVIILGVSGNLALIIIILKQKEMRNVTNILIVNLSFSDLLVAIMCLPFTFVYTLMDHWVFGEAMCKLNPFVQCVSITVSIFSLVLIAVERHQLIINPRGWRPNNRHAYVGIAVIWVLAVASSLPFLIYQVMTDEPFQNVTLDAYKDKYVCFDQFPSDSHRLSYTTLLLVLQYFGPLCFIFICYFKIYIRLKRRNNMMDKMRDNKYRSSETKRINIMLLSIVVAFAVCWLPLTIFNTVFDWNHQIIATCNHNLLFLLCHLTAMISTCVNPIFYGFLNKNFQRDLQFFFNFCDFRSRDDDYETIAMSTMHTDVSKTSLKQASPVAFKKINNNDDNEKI
NPY-Y2 antag: blocks the human neuropeptide Y Y2 receptor. P49146. NPY-Y2 expressing cells, antagonist mode. inhibition, % at 2.7 µM. actives 0.99% (n = 140,000). AID 793; in the data active = inhibition above about 17%
Target sequence (P49146 whole entry, looked up): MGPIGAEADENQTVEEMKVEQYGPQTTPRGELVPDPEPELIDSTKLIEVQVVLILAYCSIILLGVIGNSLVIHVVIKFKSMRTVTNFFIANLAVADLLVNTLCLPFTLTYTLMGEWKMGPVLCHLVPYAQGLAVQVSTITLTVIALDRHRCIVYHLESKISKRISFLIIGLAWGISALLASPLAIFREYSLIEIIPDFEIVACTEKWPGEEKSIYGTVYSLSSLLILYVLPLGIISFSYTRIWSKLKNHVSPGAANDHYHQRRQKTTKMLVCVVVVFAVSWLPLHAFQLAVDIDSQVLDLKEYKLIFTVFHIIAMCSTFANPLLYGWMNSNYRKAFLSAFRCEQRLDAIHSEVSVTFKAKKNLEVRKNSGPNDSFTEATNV
NPY2 pot ag: human NPY-Y2 potentiation or agonism, primary screen; activation, % at 3.6 µM; actives 0.45% (n = 220,000); AID 1359; cells expressing NPY-Y2, potentiator/agonist read-out; P49146; in the data active = activation above about 27%;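 note: cells stimulated with NPY near EC25 plus isoproterenol at EC100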
NPY-Y1 antag: NPY-Y1 (human) receptor antagonism. HEK293-CNG Y1 cells, membrane potential fluorescence; NPY at EC95, then isoproterenol. inhibition, % at 3.6 µM. actives 1% (n = 200,000). AID 1040;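 active = inhibition above the campaign mean inhibition of all tested compounds plus 3 SD, cut at about 20% in these data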
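System: HEK293 cells with Y1 receptor plus CNG channel / Probe or stimulus: NPY 25 nM then isoproterenol 1 µM plus Ro 20-1724 25 µM / Compound: one concentration, 3.6 µM, in 0.4% DMSO / Schedule: compound incubation 1 h at room temperature, readout 45 min post-stimulation / Measured by: membrane potential fluorescence / Read-out: % inhibition of NPY effect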
NPY-Y1 antag ct: counter-screen for NPY-Y2 antagonists: human NPY-Y1 antagonism. shares compounds with NPY-Y2 antag. cell-based NPY-Y1 antagonism counterscreen. actives 19% (n = 710). AID 1256. inhibition, % at 3.6 µM; in the data active = inhibition above about 20%;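 note: cells challenged with NPY then isoproterenol with cAMP sensed through a CNG channel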
NPY-Y2 ant conf: human NPY-Y2 antagonism, confirmation; shares compounds with NPY-Y2 antag; HEK293 NPY-Y2 CNG channel, membrane potential fluorescence; inhibition, % at 2.8 µM; actives 32% (n = 710);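 active = mean inhibition of triplicate wells above the hit cutoff set in the primary screen, cut at about 17% in these data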
Each line names hits and unclear results; the compound was inactive in the other large screens (follow-up assays come after a bar, where shown). Rows were chosen to be rich in hits. Some 2.8% of all compounds tested hit in one or more screens of this group.

Nc1ccc(Br)c2c1C(=O)c1ccccc1C2=O	none
CC(C)Cn1c(/C=C/c2ccccc2)nc2ccccc21	NPY-Y2 antag 18 | NPY-Y1 antag ct inactive | NPY-Y2 ant conf inactive
O=C(N/N=C/c1ccc(O)c(O)c1)c1ccc(CSc2cccc3cccnc23)cc1	none
CCCCC[n+]1cccc2c3ccccc3ccc21	none (no result: Measles CPE, NPY-Y2 antag)
O=c1[nH]cnc2c1sc1nc(-c3ccccc3)c3c(c12)CCCC3	none
Cc1cccc(N2CCN(C(=O)CCCOc3ccccc3)CC2)c1C	NPY-Y2 antag 19 | NPY-Y1 antag ct inactive | NPY-Y2 ant conf inactive
O=C1C2CC=CCC2C(=O)N1c1ccc(NCCc2ccc(Cl)cc2)c([N+](=O)[O-])c1 (centres undefined)	none
CCn1c(/C=C/Nc2ccccc2)[n+](CC)c2cc(Cl)c(Cl)cc21	NPY-Y2 antag 35 | NPY-Y1 antag ct inactive | NPY-Y2 ant conf inactive
COc1ccc(Cn2c(/C=C/c3ccccc3)nc3ccccc32)cc1	NPY-Y2 antag 36 | NPY-Y1 antag ct inactive | NPY-Y2 ant conf 24
NC(=O)c1nnn(-c2nonc2N)c1-c1ccc([N+](=O)[O-])cc1	none (no result: Measles CPE, NPY-Y2 antag)
CCCCn1c(SCC(=O)N2CCN(c3ccccc3)CC2)nc2ccsc2c1=O	NPY-Y2 antag 20 | NPY-Y1 antag ct 25 | NPY-Y2 ant conf inactive
COc1ccc(OC)c(S(=O)(=O)Nc2cc(C(=O)O)ccc2N2CC3CC(C2)c2cccc(=O)n2C3)c1 (centres undefined)	none (no result: Measles CPE, NPY-Y2 antag)
COc1ccccc1CNC(=O)CSc1ccc(C)cc1	NPY-Y2 antag 28 | NPY-Y1 antag ct inactive | NPY-Y2 ant conf inactive
CCCC1Cc2nc(Cl)c(C#N)cc2CO1 (centres undefined)	none (no result: Measles CPE, NPY-Y2 antag, NPY-Y1 antag)
COc1ccc(Cn2nnnc2C(c2cccs2)N2CCN(c3ccccc3)CC2)cc1 (centres undefined)	NPY-Y2 antag 19 | NPY-Y1 antag ct inactive | NPY-Y2 ant conf inactive
COc1cccc(C(c2nnnn2Cc2ccccc2)N2CCN(C3CCCC3)CC2)c1OC (centres undefined)	NPY-Y2 antag 18 | NPY-Y1 antag ct inactive | NPY-Y2 ant conf inactive
Fc1ccc(C(c2nnnn2Cc2cccs2)N2CCN(c3ccccc3)CC2)cc1 (centres undefined)	NPY-Y2 antag 19 | NPY-Y1 antag ct inactive | NPY-Y2 ant conf inactive
COc1cccc(C(=O)Oc2cc3c4c(c2)C(C)=CC(C)(C)N4C(=O)C3=O)c1	NPY-Y2 antag 46 | NPY-Y1 antag ct 50 | NPY-Y2 ant conf 82
Nc1nonc1-c1nc2ccccc2n1Cc1ccc(F)cc1Cl	NPY-Y2 antag 25 (no result: Rad51 HR inh) | NPY-Y1 antag ct 45 | NPY-Y2 ant conf 51
CCc1ccc(OCCCC(=O)Nc2ccc(S(N)(=O)=O)cc2)cc1	none (no result: Measles CPE, Rad51 HR inh, NPY-Y2 antag)
N=c1n(Cc2ccccc2)c2ccccc2n1Cc1ccccc1	NPY-Y2 antag 23 (no result: Rad51 HR inh) | NPY-Y1 antag ct inactive | NPY-Y2 ant conf inactive
CN(C)CCCSc1nc(-c2ccccc2)nc2c1CCC2	NPY-Y2 antag 21 | NPY-Y1 antag ct inactive | NPY-Y2 ant conf 23
CCOC(=O)c1c(NC(=O)CSc2nnc(C)s2)sc2c1CCC(C)C2 (centres undefined)	NPY-Y2 antag 23 | NPY-Y1 antag ct 25 | NPY-Y2 ant conf inactive
O=C(CN1CCN(Cc2ccccc2)CC1)Nc1ccc(N2CCOCC2)cc1	none (no result: Measles CPE, NPY-Y2 antag)
CN(C)C(=O)CSc1nnc(-c2cccnc2)n1-c1ccccc1	none
CC1CCCC(NC(=O)CCC(=O)c2ccc(F)cc2)C1C (centres undefined)	none (no result: Measles CPE, NPY-Y2 antag, NPY-Y1 antag)
CCOC(=O)C(C)n1nc(/C=C/c2ccc(OC)cc2)ccc1=O (centres undefined)	none (no result: Measles CPE, NPY-Y2 antag)
CCCCn1c(SCC(=O)Nc2ccccc2C(F)(F)F)nc2ccsc2c1=O	NPY-Y2 antag 29 | NPY-Y1 antag ct inactive | NPY-Y2 ant conf inactive
O=C1OCCC1Sc1nc2cc(Cl)ccc2s1 (centres undefined)	NPY-Y2 antag 23 | NPY-Y1 antag ct inactive | NPY-Y2 ant conf inactive
COc1cc2c(cc1NC(=O)C(c1ccccc1)c1ccccc1)CCCC2	NPY-Y2 antag 20 | NPY-Y1 antag ct inactive | NPY-Y2 ant conf inactive
CCOc1ccc(OCCSc2nnnn2C2CCCCC2)cc1	NPY-Y2 antag 17 (no result: Rad51 HR inh) | NPY-Y1 antag ct inactive | NPY-Y2 ant conf inactive
COc1ccc(CC(=O)NCc2csc(-c3cccs3)n2)cc1OC	none (no result: Measles CPE, NPY-Y2 antag, NPY-Y1 antag)
N=c1c2c(ncn1Cc1ccco1)Oc1c(ccc3ccccc13)C2c1ccccc1 (centres undefined)	NPY-Y2 antag 19 | NPY-Y1 antag ct inactive | NPY-Y2 ant conf inactive
C=CCn1c(SCC(=O)N2CCc3ccccc3C2)nc2sc(C)c(C)c2c1=O	NPY-Y2 antag 19 | NPY-Y1 antag ct inactive | NPY-Y2 ant conf inactive
COc1ccc(N2C(=O)/C(=C\c3ccco3)N=C2SCC(=O)N(C(C)C)C(C)C)cc1Cl	NPY-Y2 antag 18 | NPY-Y1 antag ct inactive | NPY-Y2 ant conf inactive
CCOC(=O)c1c(-n2cccc2)sc2c1CCCC2=O	NPY-Y2 antag 25 | NPY-Y1 antag ct inactive | NPY-Y2 ant conf inactive
O=C(CSCc1ccc(Cl)cc1)N/N=C/c1c(Cl)cccc1Cl	NPY-Y2 antag 17 (no result: Rad51 HR inh) | NPY-Y1 antag ct inactive | NPY-Y2 ant conf 26
Cc1cc(C)nc(SCC(CSc2nc(C)cc(C)n2)C(=O)O)n1	none (no result: Measles CPE, NPY-Y2 antag)
O=C(NCc1ccc2c(c1)OCO2)c1cc(-c2ccccc2Cl)on1	NPY-Y2 antag 22 | NPY-Y1 antag ct inactive | NPY-Y2 ant conf inactive
O=C(O)CCCCCN1C(=O)C2CCCCC2C1=O (centres undefined)	none
O=C(O)COc1ccccc1C1C2C(=O)N(c3ccccc3)C(=O)C2ON1c1ccccc1 (centres undefined)	none
COc1ccc(C(C(=O)NC2CCCC2)N(C(=O)c2ccoc2C)c2ccc(C)cc2)cc1 (centres undefined)	NPY-Y2 antag 19 | NPY-Y1 antag ct inactive | NPY-Y2 ant conf inactive
CCOC(=O)CSC1=C(C#N)C(c2ccco2)C(C(=O)Nc2cccc(C(F)(F)F)c2)=C(C)N1 (centres undefined)	NPY-Y2 antag 18 | NPY-Y1 antag ct inactive | NPY-Y2 ant conf 19
Cn1c(=O)c(C(=O)COC(=O)c2cc(C(F)(F)F)nc3ccccc23)c(N)n(Cc2ccccc2)c1=O	none (no result: Rad51 HR inh)
O=C(NC1CCCCC1)C(c1ccc2ncccc2c1)N(Cc1ccc2c(c1)OCO2)C(=O)c1cccs1 (centres undefined)	NPY-Y2 antag 24 | NPY-Y1 antag ct 20 | NPY-Y2 ant conf inactive
CC(=O)Oc1ccc(/C=C2/CCc3ccccc3C2=O)cc1	none (no result: Measles CPE, NPY-Y2 antag, NPY-Y1 antag)
